The target in test [1] is Cyclin-dependent kinase 2/cyclin E1 (Homo sapiens) (UniProt P24864+P24941). The experiment in a line: Inhibition of CDK2/cyclinE (unknown origin) using histone-H1 and [gamma-33P]ATP at 10 uM by scintillation counting. It is filed as protein-complex assay. The method, boiled down: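 CDK2/cyclin E was run under a commercial kinase-profiling protocol in 8 mM MOPS pH 7.0 with 0.2 mM EDTA, 0.1 mg/ml histone H1, 10 mM magnesium acetate and 10 micromolar ATP including γ-³³P-ATP (500 cpm/pmol). Incorporation was measured by scintillation counting, with the no-inhibitor count set as 100% activity. Runs were done in triplicate.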

For test [2], the system named is Radical scavenging activity. The experiment in a line: Antioxidant activity assessed as DPPH radical scavenging activity by spectrophotometry. It is filed as functional. Further details: concentration or dose not given beside the values.
The next test concerns HCT-116. The test is described as follows: Cytotoxicity against human HCT116 cells after 7 days by crystal violet staining based clonogenic assay. The format is functional, cell-based. As to conditions: HCT-116, 168 h. The method, boiled down:
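HCT116 cells in DMEM with 10% heat-inactivated FBS, seeded at 5 × 10³ cells/well in 24-well plates, untreated or exposed to four compound concentrations for 7 days. Colonies were fixed with 6% glutaraldehyde and stained with 0.1% crystal violet, and survival density was read by densitometry. IC50 came from curve fitting. The whole experiment was repeated independently three times.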

With `O=C(Oc1cc(O)c2c(c1)OC(c1ccc(O)cc1)CC2=O)c1cccs1` (configuration not stated), the inhibition in test [1] was 83.6%. For the same molecule, the Activity in test [2] amounted to 11.2%. Also, 1.2 µM corresponded to half-maximal inhibition in the test with HCT-116 (IC50).
With `O=C1O[C@H]([C@@H](O)CO)C(O)=C1O`, the Activity in test [2] was found to be 89.1%.
Turning to `O=C(Oc1ccccc1)Oc1cc(O)c2c(c1)OC(c1ccc(O)cc1)CC2=O` (configuration not stated), the inhibition in test [1] came out at 42%. Moreover, in test [2], the Activity turned out to be 15.9%. In the test with HCT-116, this molecule gave an IC50 of 20 µM.
Molecule `CC(C)C(=O)Oc1cc(O)c2c(c1)OC(c1ccc(O)cc1)CC2=O` (configuration not stated) gave an inhibition in test [1] of 42.1%. In test [2], the Activity stood at 15.4%. For the same molecule, the IC50 in the test on HCT-116 was 15.9 µM.
As to `CCOC(=O)N/N=C1\CC(c2ccc(O)cc2)Oc2cc(O)cc(O)c21` (configuration not stated), in test [1], the inhibition was 62.3%. Moreover, the Activity in test [2] is 70.6%. For the same molecule, it took 4.35 µM to reach half-maximal inhibition in the test with HCT-116 (IC50).
For `Cc1ccccc1C(=O)Oc1cc(O)c2c(c1)OC(c1ccc(O)cc1)CC2=O` (configuration not stated), the inhibition in test [1] came to 48.9%. Further, the Activity in test [2] was found to be 14.2%. The IC50 with HCT-116 was determined as 6.03 µM.
For the molecule `C=CCOc1cc(O)c2c(c1)OC(c1ccc(O)cc1)CC2=O` (configuration not stated), the inhibition in test [1] is 84%. In addition, the Activity in test [2] came out at 20.7%. The molecule also came in with an IC50 in the test with HCT-116 of 1.91 µM.
In test [1], `O=C1CC(c2ccc(O)cc2)Oc2cc(O)cc(O)c21` (racemic) had an inhibition of 14.9%. In test [2], the Activity worked out at 59.3%. For the same molecule, the IC50 with HCT-116 stood at 36.8 µM.

These data come from ChEMBL document CHEMBL2311341, “Design, synthesis and inhibitory activities of naringenin derivatives on human colon cancer cells” (Bioorg Med Chem Lett, 2013).
